From ChEMBL document CHEMBL3124940, “Design, synthesis and biological evaluation of D-ring opened galantamine analogs as multifunctional anti-Alzheimer agents” (Eur J Med Chem, 2014)
pIC50: −log10 of the molar value.

Experiments:
Acetylcholinesterase = Acetylcholinesterase (Electrophorus electricus, UniProt O42275); experiment: Inhibition of electric eel AChE using acetylthiocholine iodide as substrate preincubated for 5 mins followed by substrate addition measured after 5 mins by Ellman's method
Cholinesterase = Cholinesterase (Equus caballus, UniProt P81908); experiment: Inhibition of equine serum BChE using butyrylthiocholine iodide as substrate preincubated for 5 mins followed by substrate addition measured after 5 mins by Ellman's method
Outline: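 Ellman's method with equine serum BChE and butyrylthiocholine iodide; DTNB read-out at 412 nm, 25 °C. Phosphate buffer pH 8.0. At least five concentrations (normally 10^-4 to 10^-9 M), each in triplicate, to build the inhibition curve. Data are means of at least three determinations.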

[1] = Selectivity ratio of IC50 for electric eel AChE to IC50 for equine serum BChE
Outline: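 AChE is electric eel Type VI-S with acetylthiocholine; BChE is equine serum with butyrylthiocholine. At least five concentrations, each in triplicate. Ratio = IC50(AChE)/IC50(BChE).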

Rattus norvegicus [2] = experiment: Toxicity in Wistar rat assessed as lipidperoxidation product level in kidney at 6 umol/100 g body weight, ip by fluorometric analysis relative to control; assay type: organism-based; conditions: in vivo
Outline: (§1)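 Rats dosed i.p.; tissues taken after 24 h. For GSH/GSSG, tissue homogenized in 11 volumes of 0.2 M sodium phosphate (5 mM EDTA, pH 8.0) plus 4 volumes of 25% metaphosphoric acid and centrifuged 12 000 × g, 4 °C, 30 min; supernatant read photometrically (GSH) or fluorometrically (GSSG). Lipid peroxidation products measured as TBARS in 19-volume ice-cold saline homogenates, fluorometrically.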

Rattus norvegicus [3] = experiment: Toxicity in Wistar rat assessed as lipidperoxidation product level in kidney at 1 umol/100 g body weight, ip by fluorometric analysis relative to control; assay type: organism-based; conditions: in vivo; outline: as §1
Rattus norvegicus [4] = experiment: Toxicity in Wistar rat assessed as total glutathione level in kidney at 6 umol/100 g body weight, ip by fluorometric analysis relative to control; assay type: organism-based; conditions: in vivo; outline: as §1
Rattus norvegicus [5] = experiment: Toxicity in Wistar rat assessed as total glutathione level in kidney at 1 umol/100 g body weight, ip by fluorometric analysis relative to control; assay type: organism-based; conditions: in vivo; outline: as §1
Rattus norvegicus [6] = experiment: Toxicity in Wistar rat assessed as GSSG level in kidney at 6 umol/100 g body weight, ip by fluorometric analysis relative to control; assay type: organism-based; conditions: in vivo; outline: as §1
Rattus norvegicus [7] = experiment: Toxicity in Wistar rat assessed as GSSG level in kidney at 1 umol/100 g body weight, ip by fluorometric analysis relative to control; assay type: organism-based; conditions: in vivo; outline: as §1
Rattus norvegicus [8] = experiment: Toxicity in Wistar rat assessed as GSH level in kidney at 6 umol/100 g body weight, ip by fluorometric analysis relative to control; assay type: organism-based; conditions: in vivo
Rattus norvegicus [9] = experiment: Toxicity in Wistar rat assessed as GSH level in kidney at 1 umol/100 g body weight, ip by fluorometric analysis relative to control; assay type: organism-based; conditions: in vivo
Rattus norvegicus [10] = experiment: Toxicity in Wistar rat assessed as kidney weight at 6 umol/100 g body weight, ip relative to control; assay type: organism-based; conditions: in vivo
Rattus norvegicus [11] = experiment: Toxicity in Wistar rat assessed as kidney weight at 1 umol/100 g body weight, ip relative to control; assay type: organism-based; conditions: in vivo
Rattus norvegicus [12] = experiment: Toxicity in Wistar rat assessed as lipidperoxidation product level in brain at 6 umol/100 g body weight, ip by fluorometric analysis relative to control; assay type: organism-based; conditions: in vivo; outline: as §1
Rattus norvegicus [13] = experiment: Toxicity in Wistar rat assessed as lipidperoxidation product level in brain at 1 umol/100 g body weight, ip by fluorometric analysis relative to control; assay type: organism-based; conditions: in vivo; outline: as §1
Rattus norvegicus [14] = experiment: Toxicity in Wistar rat assessed as total glutathione level in brain at 6 umol/100 g body weight, ip by fluorometric analysis relative to control; assay type: organism-based; conditions: in vivo; outline: as §1
Rattus norvegicus [15] = experiment: Toxicity in Wistar rat assessed as total glutathione level in brain at 1 umol/100 g body weight, ip by fluorometric analysis relative to control; assay type: organism-based; conditions: in vivo; outline: as §1
Rattus norvegicus [16] = experiment: Toxicity in Wistar rat assessed as GSSG level in brain at 6 umol/100 g body weight, ip by fluorometric analysis relative to control; assay type: organism-based; conditions: in vivo; outline: as §1
Rattus norvegicus [17] = experiment: Toxicity in Wistar rat assessed as GSSG level in brain at 1 umol/100 g body weight, ip by fluorometric analysis relative to control; assay type: organism-based; conditions: in vivo; outline: as §1
Rattus norvegicus [18] = experiment: Toxicity in Wistar rat assessed as GSH level in brain at 6 umol/100 g body weight, ip by fluorometric analysis relative to control; assay type: organism-based; conditions: in vivo
Rattus norvegicus [19] = experiment: Toxicity in Wistar rat assessed as GSH level in brain at 1 umol/100 g body weight, ip by fluorometric analysis relative to control; assay type: organism-based; conditions: in vivo
Rattus norvegicus [20] = experiment: Toxicity in Wistar rat assessed as brain weight at 6 umol/100 g body weight, ip relative to control; assay type: organism-based; conditions: in vivo
Rattus norvegicus [21] = experiment: Toxicity in Wistar rat assessed as brain weight at 1 umol/100 g body weight, ip relative to control; assay type: organism-based; conditions: in vivo
Rattus norvegicus [22] = experiment: Toxicity in Wistar rat assessed as ethoxyresorufin-O-deethylation activity in liver measured as resorufin level at 6 umol/100 g body weight, ip by fluorometric analysis relative to control; assay type: organism-based; conditions: in vivo
Outline: (§2)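 Rats dosed i.p.; after 24 h, liver homogenized 1:3 w/v in 0.1 M sodium phosphate pH 7.4 and centrifuged at 9000 × g, 4 °C, 20 min. Supernatant protein determined by the Biuret method. Ethoxyresorufin-O-deethylation measured fluorometrically as resorufin formed.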

Rattus norvegicus [23] = experiment: Toxicity in Wistar rat assessed as ethoxyresorufin-O-deethylation activity in liver measured as resorufin level at 1 umol/100 g body weight, ip by fluorometric analysis relative to control; assay type: organism-based; conditions: in vivo; outline: as §2
Rattus norvegicus [24] = experiment: Toxicity in Wistar rat assessed as ethoxycoumarin-O-deethylation activity in liver measured as 7-hydroxycoumarin level at 6 umol/100 g body weight, ip by fluorometric analysis relative to control; assay type: organism-based; conditions: in vivo
Rattus norvegicus [25] = experiment: Toxicity in Wistar rat assessed as ethoxycoumarin-O-deethylation activity in liver measured as 7-hydroxycoumarin level at 1 umol/100 g body weight, ip by fluorometric analysis relative to control; assay type: organism-based; conditions: in vivo
Rattus norvegicus [26] = experiment: Toxicity in Wistar rat assessed as ethylmorphine-N-demethylation activity in liver measured as formaldehyde level at 6 umol/100 g body weight, ip by photometric analysis relative to control; assay type: organism-based; conditions: in vivo
Rattus norvegicus [27] = experiment: Toxicity in Wistar rat assessed as ethylmorphine-N-demethylation activity in liver measured as formaldehyde level at 1 umol/100 g body weight, ip by photometric analysis relative to control; assay type: organism-based; conditions: in vivo
Rattus norvegicus [28] = experiment: Toxicity in Wistar rat assessed as protein content in liver at 6 umol/100 g body weight, ip by Biuret method relative to control; assay type: organism-based; conditions: in vivo; outline: as §2
Rattus norvegicus [29] = experiment: Toxicity in Wistar rat assessed as protein content in liver at 1 umol/100 g body weight, ip by Biuret method relative to control; assay type: organism-based; conditions: in vivo; outline: as §2
Rattus norvegicus [30] = experiment: Toxicity in Wistar rat assessed as lipidperoxidation product level in liver at 6 umol/100 g body weight, ip relative to control; assay type: organism-based; conditions: in vivo
Rattus norvegicus [31] = experiment: Toxicity in Wistar rat assessed as lipidperoxidation product level in liver at 1 umol/100 g body weight, ip relative to control; assay type: organism-based; conditions: in vivo
Rattus norvegicus [32] = experiment: Toxicity in Wistar rat assessed as total glutathione level in liver at 6 umol/100 g body weight, ip by fluorometric analysis relative to control; assay type: organism-based; conditions: in vivo
Outline: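 Rats were dosed, killed 24 h later, and liver and other tissues were taken. Samples were homogenized in 11 vol 0.2 M sodium phosphate (5 mM EDTA, pH 8.0) plus 4 vol 25% metaphosphoric acid, then spun at 12 000 × g, 4 °C, 30 min. GSH was read photometrically and GSSG fluorometrically in the supernatant, alongside total glutathione.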

Rattus norvegicus [33] = experiment: Toxicity in Wistar rat assessed as total glutathione level in liver at 1 umol/100 g body weight, ip by fluorometric analysis relative to control; assay type: organism-based; conditions: in vivo; outline: as §1
Rattus norvegicus [34] = experiment: Toxicity in Wistar rat assessed as GSSG level in liver at 6 umol/100 g body weight, ip by fluorometric analysis relative to control; assay type: organism-based; conditions: in vivo; outline: as §1
Rattus norvegicus [35] = experiment: Toxicity in Wistar rat assessed as GSSG level in liver at 1 umol/100 g body weight, ip by fluorometric analysis relative to control; assay type: organism-based; conditions: in vivo; outline: as §1
Rattus norvegicus [36] = experiment: Toxicity in Wistar rat assessed as GSH level in liver at 6 umol/100 g body weight, ip by fluorometric analysis relative to control; assay type: organism-based; conditions: in vivo
Rattus norvegicus [37] = experiment: Toxicity in Wistar rat assessed as GSH level in liver at 1 umol/100 g body weight, ip by fluorometric analysis relative to control; assay type: organism-based; conditions: in vivo
Rattus norvegicus [38] = experiment: Toxicity in Wistar rat assessed as liver weight at 6 umol/100 g body weight, ip relative to control; assay type: organism-based; conditions: in vivo
Rattus norvegicus [39] = experiment: Toxicity in Wistar rat assessed as liver weight at 1 umol/100 g body weight, ip relative to control; assay type: organism-based; conditions: in vivo
Rattus norvegicus [40] = experiment: Toxicity in Wistar rat assessed as body weight at 6 umol/100 g body weight, ip relative to control; assay type: organism-based; conditions: in vivo
Rattus norvegicus [41] = experiment: Toxicity in Wistar rat assessed as body weight at 1 umol/100 g body weight, ip relative to control; assay type: organism-based; conditions: in vivo
Rattus norvegicus [42] = experiment: Toxicity in Wistar rat assessed as change in movement at 1 umol/100 g body weight, ip; assay type: organism-based; conditions: in vivo
Rattus norvegicus [43] = experiment: Antialzheimer activity in Wistar rat scopolamine-induced cognition impairment model assessed as total exploration time at 1 umol/100 g body weight, ip treated for 5 mins prior to scopolamine-challenge by eight-arm radial maze test relative to control; assay type: functional
Outline: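 Female 60-day-old Wistar rats (Han:Wist) trained in an eight-arm radial maze to error-free trials under 60 s on three consecutive days; each animal served as its own control. Test agent given i.p. in saline 5 min before scopolamine (0.05 mg/100 g b. wt., i.p. in saline). Errors plus baits not found after 10 min, and total searching time, recorded before and 20, 60, 120 min after scopolamine; n = 14, mean ± SEM.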

Rattus norvegicus [44] = experiment: Toxicity in Wistar rat scopolamine-induced cognition impairment model assessed as change in movement at 1 umol/100 g body weight, ip; assay type: organism-based; conditions: in vivo
Outline: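 60-day-old female Wistar rats were trained in an eight-arm radial maze to no errors in under 60 s on 3 consecutive days; each rat served as its own control. Compound in saline was given i.p., then scopolamine (0.05 mg/100 g, saline, i.p.) 5 min later. Errors plus baits not found after 10 min and total searching time were recorded before and 20, 60 and 120 min after scopolamine; n = 14, mean ± SEM.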

Chain of Acetylcholinesterase (O42275 whole entry): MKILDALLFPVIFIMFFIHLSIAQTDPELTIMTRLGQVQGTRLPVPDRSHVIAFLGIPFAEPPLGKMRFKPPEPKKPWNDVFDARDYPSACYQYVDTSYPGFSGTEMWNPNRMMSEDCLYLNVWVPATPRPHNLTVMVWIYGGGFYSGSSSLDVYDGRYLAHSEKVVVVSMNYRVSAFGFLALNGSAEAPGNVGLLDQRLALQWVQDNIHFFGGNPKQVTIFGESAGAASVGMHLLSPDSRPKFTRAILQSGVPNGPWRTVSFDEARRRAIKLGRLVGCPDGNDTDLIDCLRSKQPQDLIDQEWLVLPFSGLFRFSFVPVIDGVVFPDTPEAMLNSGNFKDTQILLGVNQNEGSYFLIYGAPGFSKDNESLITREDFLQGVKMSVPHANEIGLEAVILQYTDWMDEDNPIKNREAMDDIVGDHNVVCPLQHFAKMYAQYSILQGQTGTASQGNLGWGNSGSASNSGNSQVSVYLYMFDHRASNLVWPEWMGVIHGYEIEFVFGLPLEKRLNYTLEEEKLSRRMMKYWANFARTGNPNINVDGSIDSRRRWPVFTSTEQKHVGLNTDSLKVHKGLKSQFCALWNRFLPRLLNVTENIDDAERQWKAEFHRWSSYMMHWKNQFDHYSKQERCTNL
Chain of Cholinesterase (P81908 whole entry): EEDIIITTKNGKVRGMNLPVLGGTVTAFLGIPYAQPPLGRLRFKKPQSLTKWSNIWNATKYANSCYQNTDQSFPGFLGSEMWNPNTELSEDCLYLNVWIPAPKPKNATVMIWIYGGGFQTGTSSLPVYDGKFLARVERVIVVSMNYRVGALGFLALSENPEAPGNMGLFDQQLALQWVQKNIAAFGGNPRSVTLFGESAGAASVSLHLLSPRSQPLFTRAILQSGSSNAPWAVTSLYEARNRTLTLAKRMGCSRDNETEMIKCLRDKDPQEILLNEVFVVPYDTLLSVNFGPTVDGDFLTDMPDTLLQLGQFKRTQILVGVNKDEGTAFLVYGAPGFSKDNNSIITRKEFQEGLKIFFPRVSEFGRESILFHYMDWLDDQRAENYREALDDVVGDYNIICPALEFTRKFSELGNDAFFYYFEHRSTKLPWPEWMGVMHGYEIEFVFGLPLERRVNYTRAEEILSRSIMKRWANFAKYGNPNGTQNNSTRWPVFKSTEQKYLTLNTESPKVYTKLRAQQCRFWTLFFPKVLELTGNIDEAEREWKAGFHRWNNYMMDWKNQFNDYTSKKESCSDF

CC(C)NCc1cccc2[nH]c3cc(O)ccc3c12
pIC50 (Acetylcholinesterase): 4.36
pIC50 (Cholinesterase): 4.76
Ratio IC50 [1]: 3.54

Nc1c2c(nc3ccccc13)CCCC2 [TACRINE]
Activity (Rattus norvegicus [2]): 89.2 nmol/g
Activity (Rattus norvegicus [3]): 87.4 nmol/g
Activity (Rattus norvegicus [4]): 1800 µg/g
Activity (Rattus norvegicus [5]): 1821 µg/g
Activity (Rattus norvegicus [6]): 171 µg/g
Activity (Rattus norvegicus [7]): 170 µg/g
Activity (Rattus norvegicus [8]): 1457 µg/g
Activity (Rattus norvegicus [9]): 1480 µg/g
Activity (Rattus norvegicus [10]): 0.61 g
Activity (Rattus norvegicus [11]): 0.65 g
Activity (Rattus norvegicus [12]): 154 nmol/g
Activity (Rattus norvegicus [13]): 123 nmol/g
Activity (Rattus norvegicus [14]): 822 µg/g
Activity (Rattus norvegicus [15]): 824 µg/g
Activity (Rattus norvegicus [16]): 75.6 µg/g
Activity (Rattus norvegicus [17]): 79.9 µg/g
Activity (Rattus norvegicus [18]): 671 µg/g
Activity (Rattus norvegicus [19]): 665 µg/g
Activity (Rattus norvegicus [20]): 1.82 g
Activity (Rattus norvegicus [21]): 1.77 g
Activity (Rattus norvegicus [22]): 100 pmol/mg/min
Activity (Rattus norvegicus [23]): 134 pmol/mg/min
Activity (Rattus norvegicus [24]): 197 pmol/mg/min
Activity (Rattus norvegicus [25]): 207 pmol/mg/min
Activity (Rattus norvegicus [26]): 0.44 nmol/mg/min
Activity (Rattus norvegicus [27]): 0.6 nmol/mg/min
Activity (Rattus norvegicus [28]): 65.5 mg/mL
Activity (Rattus norvegicus [29]): 61.8 mg/mL
Activity (Rattus norvegicus [30]): 62 nmol/g
Activity (Rattus norvegicus [31]): 63.8 nmol/g
Activity (Rattus norvegicus [32]): 3173 µg/g
Activity (Rattus norvegicus [33]): 3378 µg/g
Activity (Rattus norvegicus [34]): 431 µg/g
Activity (Rattus norvegicus [35]): 418 µg/g
Activity (Rattus norvegicus [36]): 2310 µg/g
Activity (Rattus norvegicus [37]): 2542 µg/g
Activity (Rattus norvegicus [38]): 6.2 g
Activity (Rattus norvegicus [39]): 6.8 g
Activity (Rattus norvegicus [40]): 219 g
Activity (Rattus norvegicus [41]): 228 g
Activity (Rattus norvegicus [42]): Toxic
Time (Rattus norvegicus [43]): 237 s
Activity (Rattus norvegicus [44]): Toxic

CCN(CC)Cc1cccc2[nH]c3cc(OC)ccc3c12
pIC50 (Acetylcholinesterase): 4.42
pIC50 (Cholinesterase): 4.83
Ratio IC50 [1]: 2.54
